IC50, inhibition and GI data for five compounds are collected here from ChEMBL document CHEMBL5696444 (Nat Commun, 2017).

The structures appear in SMILES notation. pIC50: −log10 of the molar value. Calls of active or inactive are those of the source. The calls are words filed in the database; no cut-off is given here.

For assay [1], the target named is Dual specificity protein kinase CLK2 (Homo sapiens, UniProt P49760). Briefly: Inhibition of N-terminal FLAG-tagged human CLK2 using ULight MBP peptide as substrate incubated for 10 mins in presence of ATP incubated for 45 mins by LANCE Ultra kinase assay.
Assay [2] addresses Dual specificity protein kinase CLK1 (Homo sapiens) (UniProt P49759). Kind of assay: Inhibition of CLK (unknown origin) in human HCT-116 cells assessed as SRSF4 level at 10 uM incubated for 6 hrs by immunoblot analysis. It counts as cell-based. In outline:
(§1)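 HCT116 cells were exposed to compound for 3 or 6 h, then lysed in 1× SDS sample buffer (0.16% SDS, Tris-HCl pH 6.8) and boiled 5 min. Lysates were run on 5–15% or 4–12% gradient gels and transferred to nitrocellulose or PVDF. Membranes were blocked in 5% milk or 3% BSA/TBS-T and probed overnight at 4 °C with anti-SR protein (16H3) or anti-phospho-SR (1H4, 1/1000), with GAPDH as loading control.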
(In general: In western blotting, separated proteins are transferred to a membrane and probed.)

The next assay relates to HCT-116. Kind of assay: Cytotoxicity against human HCT-116 cells assessed as inhibition of cell viability incubated for > 24 hrs. It counts as functional.
Assay [3] has as its target Dual specificity protein kinase CLK1 (Homo sapiens) (UniProt P49759). Briefly: Inhibition of CLK (unknown origin) in human HCT-116 cells assessed as SRSF6 level at 10 uM incubated for 6 hrs by immunoblot analysis. It counts as cell-based. The method, boiled down:
as §1

For assay [4] the target is unchanged. Kind of assay: Inhibition of CLK (unknown origin) in human HCT-116 cells assessed as phospho SR level at 10 uM incubated for 6 hrs by immunoblot analysis. It counts as cell-based. In outline:
as §1

Assay [5] shares this target. Kind of assay: Inhibition of CLK (unknown origin) in human HCT-116 cells assessed as SRSF1 level at 10 uM incubated for 6 hrs by immunoblot analysis. It counts as cell-based. The method, boiled down:
as §1

Sequence of Dual specificity protein kinase CLK1 (Homo sapiens) (P49759 whole entry, looked up): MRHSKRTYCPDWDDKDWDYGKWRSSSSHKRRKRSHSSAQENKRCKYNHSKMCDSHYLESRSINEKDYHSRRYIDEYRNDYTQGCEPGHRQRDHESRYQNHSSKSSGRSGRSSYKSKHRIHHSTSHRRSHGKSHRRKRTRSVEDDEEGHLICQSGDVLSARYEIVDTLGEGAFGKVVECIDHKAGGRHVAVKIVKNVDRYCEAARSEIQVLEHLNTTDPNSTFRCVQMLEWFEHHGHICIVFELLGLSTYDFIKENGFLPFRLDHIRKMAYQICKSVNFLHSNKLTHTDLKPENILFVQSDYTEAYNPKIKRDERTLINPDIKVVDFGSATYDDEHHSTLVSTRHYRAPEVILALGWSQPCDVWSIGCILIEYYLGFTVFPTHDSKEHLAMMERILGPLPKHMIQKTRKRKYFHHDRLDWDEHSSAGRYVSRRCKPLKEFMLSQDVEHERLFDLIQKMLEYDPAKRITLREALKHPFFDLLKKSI
Sequence of Dual specificity protein kinase CLK2 (P49760 whole entry): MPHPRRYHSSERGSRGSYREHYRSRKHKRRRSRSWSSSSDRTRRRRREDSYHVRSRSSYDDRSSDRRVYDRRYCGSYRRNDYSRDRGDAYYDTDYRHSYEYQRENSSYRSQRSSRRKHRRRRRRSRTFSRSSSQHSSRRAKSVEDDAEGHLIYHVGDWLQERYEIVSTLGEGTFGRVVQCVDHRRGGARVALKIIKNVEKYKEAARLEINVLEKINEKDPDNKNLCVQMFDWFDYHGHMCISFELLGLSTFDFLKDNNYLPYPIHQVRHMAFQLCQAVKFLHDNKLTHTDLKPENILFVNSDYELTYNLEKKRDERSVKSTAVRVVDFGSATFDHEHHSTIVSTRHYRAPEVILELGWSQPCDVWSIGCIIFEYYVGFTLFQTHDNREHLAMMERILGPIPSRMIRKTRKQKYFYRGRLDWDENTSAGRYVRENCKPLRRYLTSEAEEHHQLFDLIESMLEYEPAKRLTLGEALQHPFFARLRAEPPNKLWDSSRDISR

One may read the pIC50 as the negative decadic logarithm of the IC50, by convention in mol/L. In the case of `CC(C)(CCc1nn[nH]n1)c1ccc(C(=O)Nc2cn3cc(-c4ccncc4)ccc3n2)cc1`, the pIC50 in assay [1] is 7.30.

Consider `CC(C)(C(=O)N1CCNCC1)c1ccc(C(=O)Nc2cn3cc(-c4ccncc4)ccc3n2)cc1`, for which the pIC50 in assay [1] was 6.82.

Take `CCN1CCN(C(=O)C(C)(C)c2ccc(C(=O)Nc3cn4cc(-c5ccncc5)ccc4n3)cc2)CC1`: the pIC50 in assay [1] is 7.82.

In the case of `CC(C)(CCc1nn[nH]n1)c1ccc(C(=O)Nc2cn3cc(C(F)(F)F)ccc3n2)cc1`, in assay [1], the pIC50 was 6.44.

Regarding `CCOC(=O)c1c(/C(C#N)=C\N)c2ccc(Cl)c(Cl)c2n1C`, the inhibition entry in assay [2], in assay [3], in assay [4] and in assay [5] was “Active” each time. In addition, in the assay with HCT-116, the GI is more than 50 µM.
